Experimental data from ChEMBL document CHEMBL3588807, “Cytotoxic Indolocarbazoles from Actinomadura melliaura ATCC 39691” (J Nat Prod, 2015).
Calls of active or inactive are those of the source. The rule behind the calls is not given here.

Tests used:
[1] = test system: Staphylococcus aureus; assay: Antimicrobial activity against Staphylococcus aureus ATCC 6538 assessed as inhibition of microbial growth incubated for 16 to 48 hrs; format: functional
Method in brief: (§1)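 MIC determined in triplicate against bacterial and yeast strains. Bacterial MICs were read after 16–48 h of incubation and the Saccharomyces cerevisiae MIC after 24 h. Procedure otherwise follows an earlier report.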

[2] = test system: Micrococcus luteus; assay: Antimicrobial activity against Micrococcus luteus NRRL B-287 assessed as inhibition of microbial growth incubated for 16 to 48 hrs; format: functional; method in brief: as §1
[3] = test system: Saccharomyces cerevisiae; assay: Antimicrobial activity against Saccharomyces cerevisiae ATCC 204508 assessed as inhibition of microbial growth incubated for 24 hrs; format: functional; settings: ATCC 204508, 24 h; method in brief: as §1
[4] = test system: Mycolicibacterium smegmatis; assay: Antimicrobial activity against Mycobacterium smegmatis ATCC 14468 assessed as inhibition of microbial growth incubated for 16 to 48 hrs; format: functional; method in brief: as §1
[5] = test system: Salmonella enterica; assay: Antimicrobial activity against Salmonella enterica ATCC 10708 assessed as inhibition of microbial growth up to 60 uM incubated for 16 to 48 hrs; format: functional, organism-based; method in brief: as §1
[6] = test system: Escherichia coli; assay: Antimicrobial activity against Escherichia coli NRRL B-3708 assessed as inhibition of microbial growth up to 60 uM incubated for 16 to 48 hrs; format: functional, organism-based; method in brief: as §1
[7] = test system: PC-3; assay: Cytotoxic activity against human PC3 cells assessed as cell viability at 10 uM incubated for 72 hrs; format: functional; settings: PC-3, 72 h, read-out: Activity
Method in brief: (§2)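 Single-dose viability screen at 10 μM, run in triplicate, on human cancer cell lines.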

[8] = test system: A549; assay: Cytotoxic activity against human A549 cells assessed as cell viability at 10 uM incubated for 72 hrs; format: functional; settings: A549, 72 h, read-out: Activity; method in brief: as §2
[9] = Cytotoxic activity against human U118MG cells assessed as cell viability at 10 uM incubated for 72 hrs; format: functional; settings: U-118-MG, read-out: Activity; method in brief: as §2
[10] = test system: PC-3; assay: Cytotoxic activity against human PC3 cells assessed as reduction in cell viability incubated for 72 hrs; format: functional, cell-based; settings: PC-3, 72 h
Method in brief: (§3)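 IC50 determined from viability over 0.03 to 100 000 nM, run in triplicate, on human cancer cell lines.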

[11] = test system: A549; assay: Cytotoxic activity against human A549 cells assessed as reduction in cell viability incubated for 72 hrs; format: functional, cell-based; settings: A549, 72 h; method in brief: as §3
[12] = Cytotoxic activity against human U118MG cells assessed as reduction in cell viability incubated for 72 hrs; format: functional, cell-based; settings: U-118-MG; method in brief: as §3
[13] = test system: Staphylococcus aureus; assay: Antimicrobial activity against Staphylococcus aureus ATCC 6538 assessed as inhibition of microbial growth up to 60 uM incubated for 16 to 48 hrs; format: functional, organism-based; method in brief: as §1
[14] = test system: Micrococcus luteus; assay: Antimicrobial activity against Micrococcus luteus NRRL B-287 assessed as inhibition of microbial growth up to 60 uM incubated for 16 to 48 hrs; format: functional, organism-based; method in brief: as §1
[15] = test system: Saccharomyces cerevisiae; assay: Antimicrobial activity against Saccharomyces cerevisiae ATCC 204508 assessed as inhibition of microbial growth up to 60 uM incubated for 24 hrs; format: functional, organism-based; method in brief: as §1
[16] = test system: Mycolicibacterium smegmatis; assay: Antimicrobial activity against Mycobacterium smegmatis ATCC 14468 assessed as inhibition of microbial growth up to 120 uM incubated for 16 to 48 hrs; format: functional, organism-based; method in brief: as §1

MIC [1] | MIC [2] | MIC [3] | MIC [4] | SMILES | growth inhibition (GI) [5] | growth inhibition (GI) [6] | viability at 10 µM [7] | viability at 10 µM [8] | viability at 10 µM [9] | IC50 [10] | IC50 [11] | IC50 [12] | growth inhibition (GI) [13] | growth inhibition (GI) [14] | growth inhibition (GI) [15] | growth inhibition (GI) [16]
1 µM | 7.5 µM | 7.5 µM | 60 µM | CN[C@H]1CO[C@@H](OC[C@H]2O[C@@H](n3c4c(Cl)cccc4c4c5c(c6c7ccccc7[nH]c6c43)C(=O)N(C)C5=O)[C@H](O)[C@@H](O)[C@@H]2OC)C[C@@H]1O | inactive | inactive | 27% | 10.5% | 20.8% | 106 nM | 76.4 nM | 56.8 nM |  |  |  | 
7.5 µM | 7.5 µM | > 60 µM | 120 µM | CN[C@H]1CO[C@@H](OC[C@H]2O[C@@H](n3c4ccccc4c4c5c(c6c7ccccc7[nH]c6c43)C(=O)N(C)C5=O)[C@H](O)[C@@H](O)[C@@H]2OC)C[C@@H]1O | inactive | inactive | 36.4% | 16.6% | 29.4% |  |  |  |  |  |  | 
7.5 µM | 15 µM | > 60 µM | > 120 µM | CO[C@H]1[C@H](O)[C@@H](O)[C@H](n2c3ccccc3c3c4c(c5c6ccccc6[nH]c5c32)C(=O)N(C)C4=O)O[C@@H]1CO | inactive | inactive | 98.3% | 96.6% | 61% |  |  |  |  |  |  | 
7.5 µM | 7.5 µM | > 60 µM | 120 µM | CN[C@H]1CO[C@@H](OC[C@H]2O[C@@H](n3c4c(Cl)cccc4c4c5c(c6c7ccccc7[nH]c6c43)C(=O)NC5=O)[C@H](O)[C@@H](O)[C@@H]2OC)C[C@@H]1O | inactive | inactive | 39% | 19.9% | 31.3% | 45.8 nM | 69.6 nM | 47.3 nM |  |  |  | 

The next lines start with the compound.

SMILES | MIC [1] | MIC [2] | MIC [3] | MIC [4] | growth inhibition (GI) [5] | growth inhibition (GI) [6] | viability at 10 µM [7] | viability at 10 µM [8] | viability at 10 µM [9] | IC50 [10] | IC50 [11] | IC50 [12] | growth inhibition (GI) [13] | growth inhibition (GI) [14] | growth inhibition (GI) [15] | growth inhibition (GI) [16]
CN1C(=O)c2c(c3c4cccc(Cl)c4[nH]c3c3[nH]c4ccccc4c23)C1=O |  |  |  |  | inactive | inactive | 155% | 164% | 186% |  |  |  | inactive | inactive | inactive | inactive
O=C1NC(=O)c2c1c1c3ccccc3[nH]c1c1c2c2ccccc2n1[C@@H]1O[C@H](CO)[C@@H](O)[C@H](O)[C@H]1O |  |  |  |  | inactive | inactive | 47.7% | 32.6% | 53.6% |  |  |  | inactive | inactive | inactive | inactive
CO[C@H]1[C@H](O)[C@@H](O)[C@H](n2c3c(Cl)cccc3c3c4c(c5c6ccccc6[nH]c5c32)C(=O)N(C)C4=O)O[C@@H]1CO |  |  |  |  | inactive | inactive | 69% | 47.4% | 40.5% |  |  |  | inactive | inactive | inactive | inactive
